In the library only some 1.7% were active in any assay of this set; here they are far more common.
LMPTP block – blocks human LMPTP phosphatase | P24666 | recombinant LMPTP-A, OMFP fluorogenic substrate, fluorescence intensity | inhibition, % at 20 µM | actives 0.22% (n = 360,000) | AID 651560;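 active = compounds that cut the enzyme signal by at least half of the control window in the single-dose screen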
Target sequence (P24666 whole entry, looked up): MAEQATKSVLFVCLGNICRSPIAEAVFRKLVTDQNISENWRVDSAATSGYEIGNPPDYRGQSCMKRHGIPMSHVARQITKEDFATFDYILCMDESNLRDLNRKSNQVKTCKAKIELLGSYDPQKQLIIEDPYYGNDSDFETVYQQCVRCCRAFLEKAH
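Material: LMPTP-A; amount: 0.625 nM enzyme; doses: single 20 µM dose; times: reaction 50 min, room temperature, dark; technique: fluorescence intensity of OMFP turnover product; benchmarks: no-enzyme and uninhibited controls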
DNMT1 block – DNMT1 (human) enzyme inhibition | P26358 | DNMT1 molecular beacon, Hinp1I cleavage, fluorescence | inhibition (reported as % activation of signal), % at 10 µM | actives 0.83% (n = 360,000); in the data active = inhibition above about 50%
STEP block – STEP (human) phosphatase inhibition. P54829. recombinant STEP, OMFP fluorogenic substrate, fluorescence. inhibition, % at 20 µM. actives 0.25% (n = 360,000). AID 588621;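 active = inhibition at 20 µM, scaled per plate between control wells, above about 37%, limit read from the data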
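Material: STEP (striatal-enriched tyrosine phosphatase) enzyme, cell-free | Medium: 50 mM Bis-Tris pH 6.0 with 2.5 mM DTT and 0.005% Tween 20 | Read-out: Percent inhibition scaled to no-enzyme and uninhibited-enzyme controls, plate-pattern corrected | Signal: Fluorescence read at 480 nm ex / 540 nm em | Times: 20 min reaction, room temperature, in the dark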
Scp-1 inhibitor – Scp-1 (human) phosphatase inhibition; inhibition, % at 20 µM; actives 0.88% (n = 340,000); AID 493091; Recombinant Scp1, phosphopeptide, malachite green phosphate absorbance; Q9GZU7;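 active = inhibition above about 50% at 20 µM, limit read from the data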
Target sequence (Q9GZU7 76-261 limits assumed): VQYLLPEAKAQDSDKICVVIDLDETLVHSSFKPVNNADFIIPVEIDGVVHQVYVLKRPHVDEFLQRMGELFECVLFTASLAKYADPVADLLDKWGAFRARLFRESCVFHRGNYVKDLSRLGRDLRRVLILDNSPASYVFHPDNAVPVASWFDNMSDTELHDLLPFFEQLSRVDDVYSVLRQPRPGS
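System: SCP-1 catalytic domain; Reagent: Phospho 17-mer peptide substrate; Doses: one concentration, 20 µM, with 1.0% DMSO; Incubation: 45 min room-temperature reaction, 5 min colour, 30 min stabiliser; Signal: Phosphate-binding colour reagent, absorbance read at 630 nm.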
SUMO1-SIM PPI – modulators of human SUMO1-mediated protein-protein interactions. actives 0.33% (n = 360,000). inhibition, % at 20 µM. SUMO1 binding to a labelled peptide, TR-FRET, 1 h. P63165; in the data active = inhibition above about 37%
Target sequence (P63165 whole entry, looked up): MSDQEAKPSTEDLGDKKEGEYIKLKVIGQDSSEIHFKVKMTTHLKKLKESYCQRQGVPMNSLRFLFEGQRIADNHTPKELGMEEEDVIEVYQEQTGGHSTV
DNMT1 interf DR – shows spectral interference in the DNMT1 beacon assay; shares compounds with DNMT1 block; molecular beacon fluorescence, spectral interference counter-screen; IC50, µM; 200 tested, under 10 active; call rule not given here
DNMT1 confirm – confirmation of human DNMT1 inhibitors; shares compounds with DNMT1 block; DNMT1 molecular beacon HinP1I cleavage, fluorescence; inhibition, % at 10 µM; actives 8% (n = 2,300); AID 602385;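 active = average inhibition of at least 30% in the single-concentration confirmation test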
DNMT1 interf – beacon fluorescence artifact counter-screen; actives 1% (n = 2,300); DNMT1 molecular beacon spectral interference counterscreen, fluorescence 485/520; activation (fluorescence interference), % at 10 µM; shares compounds with DNMT1 block;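 active = activation of at least 30% at 10 µM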;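 also: DNMT1 catalytic domain with a HinP1I cleavage step and a FAM/dabcyl DNA beacon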
A number is an active result; ! = not active in a repeat.

Screening Cc1nn(C(C)C(=O)NC2CCCCC2)c(=O)c2nn(-c3ccccc3)c(C)c12 (stereo not drawn) returned LMPTP block inactive, DNMT1 block inactive, STEP block inactive, Scp-1 inhibitor inactive and SUMO1-SIM PPI inactive.
Screening C=CCSc1nnc(NC(=O)c2cn(CC)c3nc(C)ccc3c2=O)s1 returned LMPTP block inactive, DNMT1 block inactive, STEP block inactive, Scp-1 inhibitor inactive and SUMO1-SIM PPI inactive.
For O=C(Cn1c(=O)oc2ccccc21)Nc1nc(-c2ccc(Br)cc2)cs1 the results were LMPTP block inactive, DNMT1 block inactive, STEP block inactive, Scp-1 inhibitor inactive, SUMO1-SIM PPI inactive, DNMT1 confirm inactive and DNMT1 interf inactive.
COc1ccc(S(=O)(=O)N2CCCC(c3cc(C(=O)NCc4cccnc4)no3)C2)cc1 (stereo not drawn) was read as LMPTP block inactive, DNMT1 block inactive, STEP block inactive and SUMO1-SIM PPI inactive.
For COc1ccc(CN2CCc3ccccc3C2)c(OC)c1 the results were LMPTP block inactive, DNMT1 block inactive, STEP block inactive, Scp-1 inhibitor inactive and SUMO1-SIM PPI inactive.
Cc1ccc(C(=O)Nc2cccc(C(F)(F)F)c2)cc1NC(=O)c1cnnc2ccccc12 was read as LMPTP block inactive, DNMT1 block 55.4!, STEP block inactive, Scp-1 inhibitor inactive, SUMO1-SIM PPI inactive, DNMT1 confirm inactive and DNMT1 interf inactive.
COc1ccc(-c2cnc(C(O)c3ccc(OC)c(F)c3)[nH]2)cc1 (stereo not drawn) was read as LMPTP block inactive, DNMT1 block inactive, STEP block inactive and SUMO1-SIM PPI inactive.
`CCN(CC)c1ccc(C(=C2C=CC(=[N+](CC)CC)C=C2)c2ccccc2)cc1` gave LMPTP block inactive, DNMT1 block inactive, STEP block inactive, Scp-1 inhibitor inactive and SUMO1-SIM PPI inactive.
Screening CCn1cc(Br)c(C(=O)Nc2sc3c(c2C(N)=O)CCCC3)n1 returned LMPTP block inactive, DNMT1 block 68.0, STEP block inactive, Scp-1 inhibitor inactive, SUMO1-SIM PPI inactive, DNMT1 confirm inactive and DNMT1 interf inactive.
Screening COc1ccc(C2CC(c3cccc([N+](=O)[O-])c3)=NN2/C(C)=C/C(C)=O)cc1 (stereo not drawn) returned LMPTP block inactive, DNMT1 block 57, STEP block inactive, SUMO1-SIM PPI inactive, DNMT1 confirm inactive and DNMT1 interf inactive.
`O=C(/C=C/c1ccc(Cl)cc1Cl)N1CCN(c2ccccc2[N+](=O)[O-])CC1` gave LMPTP block inactive, DNMT1 block 92, STEP block inactive, Scp-1 inhibitor inactive, SUMO1-SIM PPI inactive, DNMT1 confirm inactive and DNMT1 interf inactive.
For O=C1CCC/C(=N/NC(=O)C2CCN(S(=O)(=O)c3cccs3)CC2)C1 the results were LMPTP block inactive, DNMT1 block 71, STEP block inactive, Scp-1 inhibitor inactive, SUMO1-SIM PPI inactive, DNMT1 confirm inactive and DNMT1 interf inactive.
For COc1cccc(NC(=O)C2CCN(S(=O)(=O)c3ccc4[nH]c(=O)ccc4c3)CC2)c1 the results were LMPTP block inactive, DNMT1 block inactive, STEP block inactive, Scp-1 inhibitor inactive and SUMO1-SIM PPI inactive.
`CSc1cccc(CN2CCN(Cc3ccc(F)c(F)c3)C(CCO)C2)c1` (stereo not drawn) gave LMPTP block inactive, DNMT1 block inactive, STEP block inactive, Scp-1 inhibitor inactive and SUMO1-SIM PPI inactive.
`COc1cc(CCC(=O)OCC(=O)NCCc2ccc(S(N)(=O)=O)cc2)cc(OC)c1OC` gave LMPTP block inactive, DNMT1 block inactive, STEP block inactive, Scp-1 inhibitor inactive and SUMO1-SIM PPI inactive.
`Nc1c(N(CCC2=CCCCC2)C(=O)COc2ccc([N+](=O)[O-])cc2)c(=O)[nH]c(=O)n1Cc1ccccc1` gave LMPTP block inactive, DNMT1 block 58, STEP block inactive, Scp-1 inhibitor inactive, SUMO1-SIM PPI inactive, DNMT1 confirm inactive and DNMT1 interf inactive.
Cc1nc(SCC(=O)Nc2c(C)nn(C)c2C)c2cnn(-c3ccccc3)c2n1 was read as LMPTP block inactive, DNMT1 block inactive, STEP block inactive, Scp-1 inhibitor inactive and SUMO1-SIM PPI inactive.
O=c1c(-c2c(O)cc(O)c3c(=O)cc(-c4ccc(O)cc4)oc23)c(-c2ccc(O)cc2)oc2cc(O)cc(O)c12 was read as LMPTP block inactive, DNMT1 block 93, STEP block inactive, Scp-1 inhibitor 53, SUMO1-SIM PPI 50, DNMT1 confirm inactive and DNMT1 interf inactive.
O=C(CCCN1C(=O)/C(=C/c2ccco2)SC1=S)Nc1ccccc1C(=O)O was read as LMPTP block inactive, DNMT1 block 85.9, STEP block 47.6, Scp-1 inhibitor 69.2, SUMO1-SIM PPI 75.4, DNMT1 confirm inactive and DNMT1 interf inactive.
`Cc1ccc(-c2nnn3c2nc(NCCc2ccc(S(N)(=O)=O)cc2)c2ccccc23)cc1` gave LMPTP block inactive, DNMT1 block 89, STEP block inactive, Scp-1 inhibitor inactive, SUMO1-SIM PPI inactive, DNMT1 confirm inactive and DNMT1 interf inactive.
For COc1ccc(S(=O)(=O)NNc2nc(C)cc(C)n2)cc1[N+](=O)[O-] the results were LMPTP block inactive, DNMT1 block inactive, STEP block inactive, Scp-1 inhibitor inactive and SUMO1-SIM PPI inactive.
Screening O=C1CC(=O)N(Cc2ccco2)C(=O)N1 returned LMPTP block 51.3, DNMT1 block 108.8, STEP block 95.0, Scp-1 inhibitor 65.9, SUMO1-SIM PPI inactive, DNMT1 interf DR inactive, DNMT1 confirm 105.2 and DNMT1 interf inactive.
O=C(N/N=C/c1ccco1)c1cccc(NC(=O)c2ccccc2Cl)c1 was read as LMPTP block inactive, DNMT1 block inactive, STEP block inactive, Scp-1 inhibitor inactive and SUMO1-SIM PPI inactive.
For Nc1ccc(N(c2ccccc2)c2ccc(N)cc2)cc1 the results were LMPTP block inactive, DNMT1 block 61.8, STEP block inactive, Scp-1 inhibitor inactive, SUMO1-SIM PPI inactive, DNMT1 confirm inactive and DNMT1 interf inactive.
`O=C(O)CN1C(=O)/C(=C/c2ccc(SCc3ccccc3)o2)SC1=S` gave LMPTP block inactive, DNMT1 block 76, STEP block inactive, Scp-1 inhibitor 59, SUMO1-SIM PPI inactive, DNMT1 confirm inactive and DNMT1 interf inactive.
`Cc1ccccc1NC(=S)N1CCN(c2ccccc2)CC1` gave LMPTP block inactive, DNMT1 block inactive, STEP block inactive, Scp-1 inhibitor inactive and SUMO1-SIM PPI inactive.
C[n+]1cccc2c(Br)ccc([O-])c21 was read as LMPTP block 52.5, DNMT1 block 83.8, STEP block inactive, Scp-1 inhibitor inactive, SUMO1-SIM PPI 49.0, DNMT1 confirm inactive and DNMT1 interf inactive.
